Consider one compound from paper PMC3062473 (ChemMedChem, 2010).

One series deals with T1, caspase 1 (Homo sapiens, UniProt P29466).
T1 sequence (P29466 120-297 limits assumed): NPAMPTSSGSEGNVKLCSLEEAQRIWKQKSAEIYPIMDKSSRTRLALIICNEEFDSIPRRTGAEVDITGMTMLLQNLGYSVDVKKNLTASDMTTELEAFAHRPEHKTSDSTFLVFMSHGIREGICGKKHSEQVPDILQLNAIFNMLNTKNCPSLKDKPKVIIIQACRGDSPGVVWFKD
T1 sequence (P29466 317-404 limits assumed): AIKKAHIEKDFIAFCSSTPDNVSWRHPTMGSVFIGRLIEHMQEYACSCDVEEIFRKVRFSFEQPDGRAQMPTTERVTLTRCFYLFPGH
In words: Reaction Biology caspase panel. The class given is biochemical. As to conditions: read-out: Caspase 1 IC50; (Z-LEHD)2-R110 substrate; three separate experiments.

Series [1] deals with T2, Caspase 3 (Homo sapiens, UniProt P42574).
T2 sequence (P42574 29-175 limits assumed): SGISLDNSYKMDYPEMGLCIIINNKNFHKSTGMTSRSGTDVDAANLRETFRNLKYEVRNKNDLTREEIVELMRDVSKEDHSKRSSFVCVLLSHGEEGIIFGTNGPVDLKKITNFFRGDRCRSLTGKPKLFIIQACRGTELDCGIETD
T2 sequence (P42574 176-277 limits assumed): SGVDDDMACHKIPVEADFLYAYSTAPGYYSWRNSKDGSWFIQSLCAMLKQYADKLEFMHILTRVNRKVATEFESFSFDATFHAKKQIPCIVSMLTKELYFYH
In words: Reaction Biology caspase panel. The class given is biochemical. The note with it: read-out: Caspase 3 IC50; (Z-DEVD)2-R110 substrate; three separate experiments.

In the next series the target is T3, Caspase 5 (Homo sapiens, UniProt P51878).
T3 sequence (P51878 137-327 limits assumed): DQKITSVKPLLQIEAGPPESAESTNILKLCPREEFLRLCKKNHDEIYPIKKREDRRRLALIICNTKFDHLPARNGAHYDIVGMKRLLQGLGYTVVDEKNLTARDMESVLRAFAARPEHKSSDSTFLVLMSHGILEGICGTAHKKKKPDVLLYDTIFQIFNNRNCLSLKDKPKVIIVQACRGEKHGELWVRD
T3 sequence (P51878 347-434 limits assumed): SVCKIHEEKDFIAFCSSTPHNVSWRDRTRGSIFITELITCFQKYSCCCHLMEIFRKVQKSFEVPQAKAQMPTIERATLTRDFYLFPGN
In words: Reaction Biology caspase panel. The class given is biochemical. The note with it: read-out: Caspase 5 IC50; (Z-LEHD)2-R110 substrate; three separate experiments.

The target of the next series is T4, Caspase 7 (Homo sapiens, UniProt P55210).
T4 sequence (P55210 24-198 limits assumed): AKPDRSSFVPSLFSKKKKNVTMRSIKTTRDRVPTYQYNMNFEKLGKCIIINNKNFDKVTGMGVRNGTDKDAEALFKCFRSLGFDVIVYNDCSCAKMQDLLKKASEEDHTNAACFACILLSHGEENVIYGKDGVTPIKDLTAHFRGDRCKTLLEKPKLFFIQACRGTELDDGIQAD
T4 sequence (P55210 207-303 limits assumed): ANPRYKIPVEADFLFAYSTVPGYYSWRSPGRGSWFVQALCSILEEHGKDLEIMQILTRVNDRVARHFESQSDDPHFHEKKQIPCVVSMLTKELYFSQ
In words: Reaction Biology caspase panel. In kind it is biochemical. The note with it: read-out: Caspase 7 IC50; (Z-DEVD)2-R110 substrate; three separate experiments.

The target of series [2] is T5, Caspase 8 (Homo sapiens, UniProt Q14790). The experiment in a line: Reaction Biology caspase panel. The note with it: read-out: Caspase 8 IC50; (Z-LEHD)2-R110 substrate; three separate experiments. In kind it is biochemical.
A further series has as its target T6, Caspase 10 (Homo sapiens, UniProt Q92851).
T6 sequence (Q92851 220-415 limits assumed): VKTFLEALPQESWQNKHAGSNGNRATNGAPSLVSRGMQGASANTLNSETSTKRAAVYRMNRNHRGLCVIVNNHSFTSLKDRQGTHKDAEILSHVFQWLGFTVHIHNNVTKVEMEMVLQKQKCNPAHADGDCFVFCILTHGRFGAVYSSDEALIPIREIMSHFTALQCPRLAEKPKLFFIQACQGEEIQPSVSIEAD
T6 sequence (Q92851 416-521 limits assumed): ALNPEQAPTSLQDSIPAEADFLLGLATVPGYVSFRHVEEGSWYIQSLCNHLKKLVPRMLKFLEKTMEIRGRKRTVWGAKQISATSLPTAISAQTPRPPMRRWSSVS
The experiment in a line: Reaction Biology caspase panel. The class given is biochemical. As to conditions: read-out: Caspase 10 IC50; (Z-LEHD)2-R110 substrate; three separate experiments.

Series [3] is described as follows: Aqueous degradation study by LCMS over 96 hours. In kind it is physicochemical. The note with it: up to 96 hours.
A further series is described as follows: Microsomal stability. The note with it: human, liver microsomes. The class given is in vitro ADME, human. In outline: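 Human microsomal stability, profiled by a contract lab alongside internal control compounds. Includes minus-NADPH and minus-compound control incubations.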
The target in series [4] is T5, Caspase 8. As to conditions: read-out: Ki caspase 8; cited from earlier work.
The target of another series is T7, Caspase 9 (Homo sapiens, UniProt P55211).
T7 sequence (P55211 1-315 limits assumed): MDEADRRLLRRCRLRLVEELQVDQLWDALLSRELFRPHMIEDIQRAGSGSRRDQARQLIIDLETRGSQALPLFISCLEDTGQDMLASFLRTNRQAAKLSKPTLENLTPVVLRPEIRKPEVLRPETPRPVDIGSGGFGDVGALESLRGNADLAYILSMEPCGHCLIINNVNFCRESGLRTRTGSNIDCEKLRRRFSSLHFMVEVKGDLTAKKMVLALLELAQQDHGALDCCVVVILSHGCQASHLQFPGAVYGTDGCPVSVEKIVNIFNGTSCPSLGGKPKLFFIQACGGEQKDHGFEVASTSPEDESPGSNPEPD
T7 sequence (P55211 331-416 limits assumed): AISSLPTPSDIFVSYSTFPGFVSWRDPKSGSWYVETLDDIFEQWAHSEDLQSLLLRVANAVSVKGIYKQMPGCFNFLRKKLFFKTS
As to conditions: read-out: Ki caspase 9; cited from earlier work.

The target of series [5] is T2, Caspase 3. The note with it: cited from earlier work.
A further series relates to cathepsin B. As to conditions: cited from earlier work.
The subject of a further series is trypsin. As to conditions: cited from earlier work.

T5 sequence (Q14790 217-374 limits assumed): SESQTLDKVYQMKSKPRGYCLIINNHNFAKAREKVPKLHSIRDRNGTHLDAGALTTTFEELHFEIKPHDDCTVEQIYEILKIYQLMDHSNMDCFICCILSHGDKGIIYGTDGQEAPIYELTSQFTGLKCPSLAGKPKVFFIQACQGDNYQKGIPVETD
T5 sequence (Q14790 385-479 limits assumed): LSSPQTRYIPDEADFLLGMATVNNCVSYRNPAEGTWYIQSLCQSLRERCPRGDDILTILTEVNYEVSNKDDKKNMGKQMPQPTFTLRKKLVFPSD

With `CC(C)(C)[C@H](NC(=O)c1ccc(N)c(Cl)c1)C(=O)N1CCC[C@H]1C(=O)N[C@H](C=O)CC(=O)O` [Compound 2b, reference compound], the IC50 was 0.204 nM at caspase 1; above 10000 nM on Caspase 3 [1]; 10.6 nM at Caspase 5; above 10000 nM on Caspase 7; 3.3 nM on Caspase 8 [2]; 66.5 nM at Caspase 10. The “aqueous stability (in words)” value was “very stable” in series [3] (acidic (pH 2)), “moderate” in [3] (basic (pH 8)) and “very stable” in series [3] (neutral (pH 7)). In “Microsomal stability”, the “Microsomal Stability CLint” value was determined as 6.72 μL/min/mg protein. The “Microsomal Stability t1/2” value in the series “Microsomal stability” stood at 3.43 h. Moreover, the inhibition constant Ki at Caspase 8 [4] was 100 nM; on Caspase 9, 1030 nM. Further, the “activity against caspase 3” value on Caspase 3 [5] is “little activity”. The “activity against cathepsin B” value in the series with cathepsin B is recorded as “little activity”. In addition, the activity against trypsin entry in the series on trypsin is listed as “little activity”.
